Experimental data taken from ChEMBL document CHEMBL1121929, “[(3-aryl-1,2-benzisoxazol-6-yl)oxy]acetic acids. A new diuretic series” (1982).

Assays:
Canis familiaris = assay: Diuretic activity was measured after oral administration in conscious water loaded dogs at 20 mg/kg after 1 hr; assay type: functional, Canis lupus familiaris, Urine
How it was run: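 Male mongrel dogs (20–25 kg) were given 20 mL/kg tap water by gavage about 15 h before drug, with water ad libitum overnight. On the test day they received 4 mL/kg tap water hourly for 7 h, and the bladder was emptied at each interval. Drug was gavaged in the 4 mL/kg water load after the third urine sample, with Tween 80 added when it was poorly soluble. Urinary Na+ was measured by flame photometry as the mean excretory rate (μequiv/kg) per interval per animal. Each dog was its own control, using the hour before dosing.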

Mus musculus [1] = assay: The diuretic activity was measured after oral administration in saline loaded mice at 64 mg/kg after 5 hr; assay type: functional, Urine
How it was run: (§1)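 Mice were dosed orally with drug in 1% saline at 10 mL/kg, at 4 or 64 mg/kg, alongside a vehicle control. There were 10 mice per group, housed 5 per metabolic cage. Pooled urine was analysed for sodium by flame photometry and expressed as mean mequiv/kg/5 h.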

Mus musculus [2] = assay: The diuretic activity was measured after oral administration in saline loaded mice at 4 mg/kg after 5 hr; assay type: functional, Urine; how it was run: as §1

Structure (SMILES) | Oral diuretic activity (Canis familiaris) | Oral diuretic activity (Mus musculus [1]) | Oral diuretic activity (Mus musculus [2])
O=C(O)COc1ccc2c(-c3cccc(F)c3F)noc2c1Cl | 80 u equiv of [Na+] kg-1 hr-1 | 5.8 m equiv [Na+] 5hr-1kg-1 | 
O=C(O)COc1ccc2c(-c3cc(F)ccc3F)noc2c1Cl | 926.2 u equiv of [Na+] kg-1 hr-1 | 8.3 m equiv [Na+] 5hr-1kg-1 | 2.2 m equiv [Na+] 5hr-1kg-1
O=C(O)COc1c(Cl)c(Cl)c2c(-c3ccccc3F)noc2c1Cl | 109 u equiv of [Na+] kg-1 hr-1 | 1.65 m equiv [Na+] 5hr-1kg-1 | 0.53 m equiv [Na+] 5hr-1kg-1
O=C(O)COc1c(Cl)cc2c(-c3ccccc3F)noc2c1Cl | 85.7 u equiv of [Na+] kg-1 hr-1 | 0.41 m equiv [Na+] 5hr-1kg-1 | 
O=C(O)COc1ccc2c(-c3ccc(O)cc3F)noc2c1Cl | 43.5 u equiv of [Na+] kg-1 hr-1 | 0.6 m equiv [Na+] 5hr-1kg-1 | 0.5 m equiv [Na+] 5hr-1kg-1
O=C(O)COc1ccc(-c2noc3ccccc23)c(Cl)c1Cl | 81.6 u equiv of [Na+] kg-1 hr-1 | 1.49 m equiv [Na+] 5hr-1kg-1 | 0.33 m equiv [Na+] 5hr-1kg-1
Cc1ccc(-c2noc3c(Cl)c(OCC(=O)O)ccc23)s1 | 122.4 u equiv of [Na+] kg-1 hr-1 | 0.5 m equiv [Na+] 5hr-1kg-1 | 
O=C(O)COc1ccc2c(-c3ccccc3Cl)noc2c1Cl | 48.2 u equiv of [Na+] kg-1 hr-1 | 9.1 m equiv [Na+] 5hr-1kg-1 | 0.6 m equiv [Na+] 5hr-1kg-1
O=C(O)COc1ccc2c(-c3ccccc3F)noc2c1I | 617.3 u equiv of [Na+] kg-1 hr-1 | 3.41 m equiv [Na+] 5hr-1kg-1 | 0.07 m equiv [Na+] 5hr-1kg-1
O=C(O)COc1ccc2c(-c3ccc(F)cc3F)noc2c1Cl | 41.7 u equiv of [Na+] kg-1 hr-1 | 0.9 m equiv [Na+] 5hr-1kg-1 | 0.7 m equiv [Na+] 5hr-1kg-1
Cc1ccc(-c2noc3c(Cl)c(OCC(=O)O)ccc23)cc1 | 29.3 u equiv of [Na+] kg-1 hr-1 | 0.6 m equiv [Na+] 5hr-1kg-1 | 0.8 m equiv [Na+] 5hr-1kg-1
O=C(O)COc1cc(Cl)c2c(-c3ccccc3F)noc2c1 | 82.1 u equiv of [Na+] kg-1 hr-1 | 1.16 m equiv [Na+] 5hr-1kg-1 | 1.59 m equiv [Na+] 5hr-1kg-1
O=C(O)COc1cc2onc(-c3ccccc3F)c2cc1Cl | 49.8 u equiv of [Na+] kg-1 hr-1 | 0.2 m equiv [Na+] 5hr-1kg-1 | 0.6 m equiv [Na+] 5hr-1kg-1
O=C(O)COc1ccc2c(-c3ccc(Cl)cc3F)noc2c1Cl | 156.2 u equiv of [Na+] kg-1 hr-1 | 1.4 m equiv [Na+] 5hr-1kg-1 | 1.8 m equiv [Na+] 5hr-1kg-1
O=C(O)COc1ccc2c(-c3ccccc3F)noc2c1 | 33.6 u equiv of [Na+] kg-1 hr-1 | 2.89 m equiv [Na+] 5hr-1kg-1 | 
CCOC(=O)COc1ccc2c(-c3ccccc3F)noc2c1Cl | 39.1 u equiv of [Na+] kg-1 hr-1 | 1.48 m equiv [Na+] 5hr-1kg-1 | 
O=C(O)COc1cc2onc(-c3ccccc3F)c2cc1Br |  | 0.28 m equiv [Na+] 5hr-1kg-1 | 0.47 m equiv [Na+] 5hr-1kg-1
O=C(O)COc1ccc2c(-c3ccco3)noc2c1Cl | 199 u equiv of [Na+] kg-1 hr-1 | 0.6 m equiv [Na+] 5hr-1kg-1 | 
Cc1ccsc1-c1noc2c(Cl)c(OCC(=O)O)ccc12 | 97.7 u equiv of [Na+] kg-1 hr-1 | 0.7 m equiv [Na+] 5hr-1kg-1 | 
Cc1cccc(-c2noc3c(Cl)c(OCC(=O)O)ccc23)c1C | 219.9 u equiv of [Na+] kg-1 hr-1 | 0.02 m equiv [Na+] 5hr-1kg-1 | 
